Reference: ChEMBL document CHEMBL1147105, “In vitro and in vivo activities of PD 0305970 and PD 0326448, new bacterial gyrase/topoisomerase inhibitors with potent antibacterial activities versus multidrug-resistant gram-positive and fastidious organism groups” (2007)

Legend:
Actinomyces sp. = assay: Antibacterial activity against Actinomyces sp.; assay type: functional
Cutibacterium acnes = assay: Antibacterial activity against Propionibacterium acnes; assay type: functional
Enterococcus faecium [1] = assay: Antibacterial activity against VanB-resistant Enterococcus faecium; assay type: functional
Procedure, shortened: (§1)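 Broth microdilution MIC per CLSI guidelines, incubated at 35°C. Cation-adjusted Mueller-Hinton broth for nonfastidious organisms and staphylococci. Streptococci tested in the same broth with 3% lysed horse blood. Anaerobes tested in supplemented Brucella broth inside an anaerobe chamber (5% CO2, 5% H2, 90% N2), read after 48 h. Strains were mainly recent clinical isolates with confirmed identity.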

Haemophilus influenzae [2] = assay: Antibacterial activity against beta-lactamase negative Haemophilus influenzae; assay type: functional
Procedure, shortened: (§2)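 Broth microdilution MIC following CLSI guidelines, in Haemophilus test medium at 35°C.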

Corynebacterium jeikeium = assay: Antibacterial activity against Corynebacterium jeikeium; assay type: functional
Procedure, shortened: (§3)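 Broth microdilution MIC following CLSI guidelines, in cation-adjusted Mueller-Hinton broth containing 3% lysed horse blood, incubated at 35°C. Clinical isolates with identity confirmed. Reported as MIC range, MIC50 and MIC90.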

[3] = tested on: Fusobacterium necrophorum; assay: Antibacterial activity against Fusobacterium necrophorum; assay type: functional
Procedure, shortened: (§4)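 Anaerobic broth microdilution MIC following CLSI guidelines, in supplemented Brucella broth. Run in an anaerobe chamber under 5% CO2, 5% H2 and 90% N2 at 35°C, and read after 48 h. Reported as MIC range, MIC50 and MIC90.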

[4] = tested on: Prevotella melaninogenica; assay: Antibacterial activity against Prevotella melaninogenica; assay type: functional; procedure, shortened: as §4
Staphylococcus aureus [5] = assay: Antibacterial activity against oxacillin-susceptible Staphylococcus aureus; assay type: functional
Procedure, shortened: (§5)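 MIC by CLSI broth microdilution for nonfastidious organisms, in cation-adjusted Mueller-Hinton broth incubated at 35°C.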

Moraxella catarrhalis [6] = assay: Antibacterial activity against beta-lactamase negative Moraxella catarrhalis; assay type: functional
Streptococcus sanguinis = assay: Antibacterial activity against Streptococcus sanguis; assay type: functional
Procedure, shortened: (§6)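 Broth microdilution MIC following CLSI guidelines, in cation-adjusted Mueller-Hinton broth with 3% lysed horse blood. Plates incubated at 35°C. Clinical isolates and reference strains, with identity confirmed by standard microbiological methods.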

Streptococcus equinus = assay: Antibacterial activity against Streptococcus bovis; assay type: functional; procedure, shortened: as §6
[7] = tested on: Staphylococcus haemolyticus; assay: Antibacterial activity against Staphylococcus haemolyticus; assay type: functional; procedure, shortened: as §3
Serratia marcescens = assay: Antibacterial activity against Serratia marcescens; assay type: functional
Procedure, shortened: (§7)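 Broth microdilution MIC following CLSI guidelines, in cation-adjusted Mueller-Hinton broth, incubated at 35°C. Recent clinical isolates and reference strains, with identity confirmed by automated and standard microbiological methods. Results reported as MIC range, MIC50 and MIC90.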

Streptococcus pneumoniae = assay: Antibacterial activity against penicillin-intermediate resistant Streptococcus pneumoniae; assay type: functional; procedure, shortened: as §1
Prevotella bivia = assay: Antibacterial activity against Prevotella bivia; assay type: functional; procedure, shortened: as §4
Salmonella typhimurium = assay: Antibacterial activity against Salmonella enterica serovar Typhimurium; assay type: functional, Salmonella enterica subsp. enterica serovar Typhimurium; procedure, shortened: as §7
Acinetobacter sp. = assay: Antibacterial activity against Acinetobacter sp.; assay type: functional; procedure, shortened: as §7
Fusobacterium nucleatum = assay: Antibacterial activity against Fusobacterium nucleatum; assay type: functional; procedure, shortened: as §4
Staphylococcus aureus [8] = assay: Antibacterial activity against oxacillin and levofloxacin-resistant Staphylococcus aureus; assay type: functional; procedure, shortened: as §1
Bacteroides ovatus = assay: Antibacterial activity against Bacteroides ovatus; assay type: functional; procedure, shortened: as §4
Proteus vulgaris = assay: Antibacterial activity against Proteus vulgaris; assay type: functional; procedure, shortened: as §7
Enterococcus faecium [9] = assay: Antibacterial activity against Enterococcus faecium; assay type: functional; procedure, shortened: as §1
Prevotella buccae = assay: Antibacterial activity against Prevotella buccae; assay type: functional; details: Segatella buccae; procedure, shortened: as §4
Enterococcus gallinarum = assay: Antibacterial activity against Enterococcus gallinarum; assay type: functional
Citrobacter koseri = assay: Antibacterial activity against Citrobacter diversus; assay type: functional; procedure, shortened: as §7
Anaerococcus prevotii = assay: Antibacterial activity against Peptostreptococcus prevotii; assay type: functional; procedure, shortened: as §4
Enterococcus faecalis [10] = assay: Antibacterial activity against VanB-resistant Enterococcus faecalis; assay type: functional; procedure, shortened: as §1
Citrobacter freundii = assay: Antibacterial activity against Citrobacter freundii; assay type: functional; procedure, shortened: as §7
Hoylesella oralis = assay: Antibacterial activity against Prevotella oralis; assay type: functional; procedure, shortened: as §4
Finegoldia magna = assay: Antibacterial activity against Peptostreptococcus magnus; assay type: functional; procedure, shortened: as §4
Clostridium perfringens = assay: Antibacterial activity against Clostridium perfringens; assay type: functional; procedure, shortened: as §1
Shigella flexneri = assay: Antibacterial activity against Shigella flexneri; assay type: functional; procedure, shortened: as §7
Enterococcus faecalis [11] = assay: Antibacterial activity against Enterococcus faecalis; assay type: functional; procedure, shortened: as §1
[12] = tested on: Enterococcus casseliflavus; assay: Antibacterial activity against Enterococcus casseliflavus; assay type: functional
Enterococcus faecalis [13] = assay: Antibacterial activity against beta-lactamase positive Enterococcus faecalis; assay type: functional; procedure, shortened: as §5
Shigella dysenteriae = assay: Antibacterial activity against Shigella dysenteriae; assay type: functional
Corynebacterium sp. = assay: Antibacterial activity against Corynebacterium sp.; assay type: functional; procedure, shortened: as §3
[14] = tested on: Staphylococcus epidermidis; assay: Antibacterial activity against oxacillin-resistant Staphylococcus epidermidis; assay type: functional; procedure, shortened: as §1
Escherichia coli = assay: Antibacterial activity against Escherichia coli; assay type: functional; procedure, shortened: as §7
Klebsiella oxytoca = assay: Antibacterial activity against Klebsiella oxytoca; assay type: functional; procedure, shortened: as §7
Moraxella catarrhalis [15] = assay: Antibacterial activity against beta-lactamase positive Moraxella catarrhalis; assay type: functional
Haemophilus influenzae [16] = assay: Antibacterial activity against beta-lactamase positive Haemophilus influenzae; assay type: functional; procedure, shortened: as §2
Shigella sonnei = assay: Antibacterial activity against Shigella sonnei; assay type: functional; procedure, shortened: as §7
Neisseria gonorrhoeae = assay: Antibacterial activity against Neisseria gonorrhoeae; assay type: functional
Procedure, shortened: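 MIC by broth microdilution in gonococcal broth, incubated at 35°C in 5% CO2. Reported as MIC range, MIC50 and MIC90.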

Salmonella enteritidis = assay: Antibacterial activity against Salmonella enterica serovar Enteritidis; assay type: functional, Salmonella enterica subsp. enterica serovar Enteritidis; procedure, shortened: as §7
Bacteroides fragilis = assay: Antibacterial activity against Bacteroides fragilis; assay type: functional; procedure, shortened: as §4
Staphylococcus aureus [17] = assay: Antibacterial activity against vancomycin-intermediate Staphylococcus aureus; assay type: functional; procedure, shortened: as §1
Streptococcus mitis = assay: Antibacterial activity against Streptococcus mitis; assay type: functional; procedure, shortened: as §6

Cc1c(N2CC[C@@H]([C@H](C)N)C2)c(F)cc2c(=O)n(N)c(=O)n(C3CC3)c12
16 µg/mL: MIC90 (Serratia marcescens) | MIC90 (Bacteroides ovatus) | MIC90 (Citrobacter freundii)
0.03 µg/mL: MIC50 (Streptococcus sanguinis) | MIC90 (Streptococcus sanguinis) | MIC50 (Streptococcus equinus) | MIC90 (Streptococcus equinus) | MIC50 (Streptococcus pneumoniae) | MIC (Anaerococcus prevotii) | MIC (Finegoldia magna) | MIC50 (Streptococcus mitis) | MIC90 (Streptococcus mitis)
1 µg/mL: MIC90 [4] | MIC90 (Prevotella bivia) | MIC90 (Salmonella typhimurium) | MIC50 (Acinetobacter sp.) | MIC (Proteus vulgaris) | MIC50 (Enterococcus faecium [9]) | MIC90 (Prevotella buccae) | MIC50 (Citrobacter koseri) | MIC90 (Hoylesella oralis) | MIC90 (Shigella flexneri) | MIC90 (Shigella dysenteriae) | MIC50 (Escherichia coli) | MIC50 (Klebsiella oxytoca) | MIC90 (Shigella sonnei) | MIC90 (Salmonella enteritidis)
4 µg/mL: MIC90 (Cutibacterium acnes) | MIC50 (Bacteroides ovatus) | MIC90 (Citrobacter koseri) | MIC50 (Citrobacter freundii) | MIC90 (Bacteroides fragilis)
0.25 µg/mL: MIC90 (Haemophilus influenzae [2]) | MIC50 (Corynebacterium jeikeium) | MIC90 (Corynebacterium jeikeium) | MIC50 [4] | MIC50 (Moraxella catarrhalis [6]) | MIC50 (Prevotella bivia) | MIC50 (Staphylococcus aureus [8]) | MIC50 (Prevotella buccae) | MIC50 (Enterococcus gallinarum) | MIC90 (Enterococcus gallinarum) | MIC50 (Enterococcus faecalis [10]) | MIC90 (Enterococcus faecalis [10]) | MIC50 (Hoylesella oralis) | MIC90 (Enterococcus faecalis [11]) | MIC50 [12] | MIC90 [12] | MIC50 (Corynebacterium sp.) | MIC90 (Corynebacterium sp.) | MIC50 (Moraxella catarrhalis [15]) | MIC90 (Haemophilus influenzae [16]) | MIC50 (Neisseria gonorrhoeae)
0.06 µg/mL: MIC [3] | MIC90 (Streptococcus pneumoniae) | MIC (Fusobacterium nucleatum) | MIC (Enterococcus faecalis [13])
8 µg/mL: MIC90 (Acinetobacter sp.)
2 µg/mL: MIC50 (Cutibacterium acnes) | MIC50 (Serratia marcescens) | MIC90 (Enterococcus faecium [9]) | MIC90 (Clostridium perfringens) | MIC90 (Escherichia coli) | MIC90 (Klebsiella oxytoca) | MIC50 (Bacteroides fragilis)
0.125 µg/mL: MIC50 (Haemophilus influenzae [2]) | MIC50 (Staphylococcus aureus [5]) | MIC90 (Staphylococcus aureus [5]) | MIC50 [7] | MIC50 (Enterococcus faecalis [11]) | MIC50 [14] | MIC90 [14] | MIC50 (Haemophilus influenzae [16]) | MIC (Staphylococcus aureus [17])
0.5 µg/mL: MIC (Actinomyces sp.) | MIC (Enterococcus faecium [1]) | MIC90 (Moraxella catarrhalis [6]) | MIC90 [7] | MIC50 (Salmonella typhimurium) | MIC90 (Staphylococcus aureus [8]) | MIC50 (Clostridium perfringens) | MIC50 (Shigella flexneri) | MIC50 (Shigella dysenteriae) | MIC90 (Moraxella catarrhalis [15]) | MIC50 (Shigella sonnei) | MIC90 (Neisseria gonorrhoeae) | MIC50 (Salmonella enteritidis)
